The values that follow come from ChEMBL document CHEMBL4130528, “Serotonin Analogues as Inhibitors of Breast Cancer Cell Growth” (ACS Med Chem Lett, 2017).

Data set [1] relates to MCF7. Kind of data set: Cytotoxicity against human MCF7 cells assessed as reduction in cell viability by cell titer 96 aqueous one solution based assay. The format is functional. An outline of the steps:
(§1)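 MDA-MB-231 and MCF-7 breast cancer cells were treated with increasing concentrations of compound. Viability was read by MTS assay, and IC50 values were derived from the concentration–response data.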

In data set [2] the test system is MDA-MB-231. Kind of data set: Cytotoxicity against human MDA-MB-231 cells assessed as reduction in cell viability by cell titer 96 aqueous one solution based assay. The format is functional. An outline of the steps: as §1
The subject of data set [3] is MDA-MB-231. Kind of data set: Inhibition of mTORC1 signaling in human MDA-MB-231 cells assessed as phenylalanine accumulation after 7 to 24 hrs by 1H-MRS analysis. The format is cell-based. An outline of the steps:
(§2)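 MDA-MB-231 cells were treated for 7 or 24 h, and intracellular metabolites were profiled by 1H-MRS. Treated and untreated groups were compared by principal component analysis.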

The subject of data set [4] is MDA-MB-231. Kind of data set: Inhibition of mTORC1 signaling in human MDA-MB-231 cells assessed as reduction in p70S6K phosphorylation at Thr389 at 20 uM after 12 hrs by RPPA analysis. The format is cell-based.
The subject of data set [5] is MDA-MB-157. Kind of data set: Cytotoxicity against human MDA-MB-157 cells assessed as reduction in cell viability up to 10 uM after 24 to 72 hrs by cell titer 96 aqueous one solution based assay. The format is functional. A digest of the protocol: (§3)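 Triple-negative breast cancer cells were incubated with compound for 24, 48 or 72 h. Viability was then measured by MTS assay across a concentration series.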

Data set [6] deals with MDA-MB-157. Kind of data set: Induction of apoptosis in human MDA-MB-157 cells assessed as increase in cleaved PARP level up to 10 uM by Western blot analysis. The format is functional, cell-based. An outline of the steps:
(§4)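 Cells were treated with a range of compound concentrations. Apoptosis was assessed by Western blot detection of cleaved poly-ADP ribose polymerase (PARP).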

Data set [7] relates to MDA-MB-231. Kind of data set: Inhibition of mTORC1 signaling in human MDA-MB-231 cells assessed as alanine accumulation after 7 to 24 hrs by 1H-MRS analysis. The format is cell-based. A digest of the protocol: as §2
For data set [8], the system named is MDA-MB-231. Kind of data set: Cytotoxicity against human MDA-MB-231 cells assessed as reduction in cell viability up to 10 uM in serum-free medium by cell titer 96 aqueous one solution based assay. The format is functional. An outline of the steps: (§5)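 Viability was measured by MTS after treating triple-negative breast cancer cells in serum-free medium, either alone or with BSA added to the serum-free medium, across a concentration series.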

The test system of data set [9] is MDA-MB-231. Kind of data set: Inhibition of mTORC1 signaling in human MDA-MB-231 cells assessed as reduction in S6 phosphorylation at Ser235 at 20 uM after 12 hrs by RPPA analysis. The format is cell-based.
For data set [10], the system named is MDA-MB-231. Kind of data set: Inhibition of PI3K/AKT in human MDA-MB-231 cells assessed as reduction in mTOR phosphorylation at Ser2448 up to 10 uM by Western blot analysis. The format is cell-based.
In data set [11] the test system is MDA-MB-231. Kind of data set: Induction of apoptosis in human MDA-MB-231 cells assessed as increase in cleaved PARP level up to 10 uM by Western blot analysis. The format is functional, cell-based. A digest of the protocol: as §4
Data set [12] relates to MDA-MB-157. Kind of data set: Cytotoxicity against human MDA-MB-157 cells assessed as reduction in cell viability up to 10 uM in serum-free medium by cell titer 96 aqueous one solution based assay. The format is functional. An outline of the steps: as §5
Data set [13] relates to MDA-MB-231. Kind of data set: Inhibition of mTORC1 signaling in human MDA-MB-231 cells assessed as reduction in S6 phosphorylation at Ser244 at 20 uM after 12 hrs by RPPA analysis. The format is cell-based.
Data set [14] deals with MDA-MB-231. Kind of data set: Induction of apoptosis in human MDA-MB-231 cells assessed as increase in caspase 3/7 activity by Caspase-Glo 3/7 luciferase-based assay. The format is functional, cell-based. A digest of the protocol:
(§6)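 Cells were treated with a range of compound concentrations. Apoptosis was read as caspase-3/7 activity using a luciferase-based luminescent assay.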

Data set [15] relates to MDA-MB-231. Kind of data set: Effect on total p70S6K level in human MDA-MB-231 cells at 20 uM after 12 hrs by RPPA analysis. The format is cell-based. The note with it: mda-mb-231, 12 h.
In data set [16] the test system is MDA-MB-231. Kind of data set: Inhibition of mTORC1 signaling in human MDA-MB-231 cells assessed as tyrosine accumulation after 7 to 24 hrs by 1H-MRS analysis. The format is cell-based. A digest of the protocol:
as §2

Data set [17] deals with T1, AMP-activated protein kinase, AMPK (Homo sapiens) (UniProt P54646+O43741+P54619+Q9UGJ0+Q9Y478+Q13131+Q9UGI9). Kind of data set: Increase in AMPK phosphorylation at T172 in human MDA-MB-231 cells at 20 uM after 12 hrs by RPPA analysis. The format is cell-based.
In data set [18] the test system is MDA-MB-231. Kind of data set: Inhibition of mTORC1 signaling in human MDA-MB-231 cells assessed as reduction in S6 phosphorylation at Ser236 at 20 uM after 12 hrs by RPPA analysis. The format is cell-based.
Data set [19] deals with MDA-MB-231. Kind of data set: Inhibition of mTORC1 signaling in human MDA-MB-231 cells assessed as proline accumulation after 7 to 24 hrs by 1H-MRS analysis. The format is cell-based. An outline of the steps: as §2
For data set [20], the system named is MDA-MB-231. Kind of data set: Inhibition of mTORC1 signaling in human MDA-MB-231 cells assessed as intracellular UDP-glucose accumulation after 7 to 24 hrs by 1H-MRS analysis. The format is cell-based. A digest of the protocol: as §2
Data set [21] deals with T2, Acetyl-CoA carboxylase (Homo sapiens) (UniProt Q13085+O00763). Kind of data set: Increase in ACC phosphorylation at Ser79 in human MCF7 cells at 20 uM after 12 hrs by RPPA analysis. The format is cell-based.
Data set [22] addresses T2, Acetyl-CoA carboxylase (Homo sapiens). Kind of data set: Increase in ACC phosphorylation at Ser79 in human MDA-MB-231 cells at 20 uM after 12 hrs by RPPA analysis. The format is cell-based.
In data set [23] the test system is MDA-MB-157. Kind of data set: Induction of apoptosis in human MDA-MB-157 cells assessed as increase in caspase 3/7 activity up to 10 uM by Caspase-Glo 3/7 luciferase-based assay. The format is functional, cell-based. A digest of the protocol:
as §6

In data set [24] the test system is MDA-MB-231. Kind of data set: Inhibition of mTORC1 signaling in human MDA-MB-231 cells assessed as reduction in S6 phosphorylation at Ser240 at 20 uM after 12 hrs by RPPA analysis. The format is cell-based.
Data set [25] relates to MDA-MB-231. Kind of data set: Inhibition of mTORC1 signaling in human MDA-MB-231 cells assessed as reduction in […] at 10 uM by Western blot analysis. The format is cell-based.
The test system of data set [26] is MCF7. Kind of data set: Inhibition of PI3K/AKT in human MCF7 cells assessed as reduction in mTOR phosphorylation at Ser2448 at 20 uM after 12 hrs by RPPA analysis. The format is cell-based.
Data set [27] concerns MDA-MB-231. Kind of data set: Inhibition of mTORC1 signaling in human MDA-MB-231 cells assessed as intracellular UDP N-acetylglucosamine accumulation after 7 to 24 hrs by 1H-MRS analysis. The format is cell-based. An outline of the steps:
as §2

Data set [28] concerns MDA-MB-157. Kind of data set: Inhibition of PI3K/AKT in human MDA-MB-157 cells assessed as reduction in mTOR phosphorylation at Ser2448 up to 10 uM by Western blot analysis. The format is cell-based.
The test system of data set [29] is MDA-MB-231. Kind of data set: Cytotoxicity against human MDA-MB-231 cells assessed as reduction in cell viability after 24 to 72 hrs by cell titer 96 aqueous one solution based assay. The format is functional. An outline of the steps: as §3
Data set [30] concerns MDA-MB-231. Kind of data set: Inhibition of PI3K/AKT in human MDA-MB-231 cells assessed as reduction in mTOR phosphorylation at Ser2448 at 20 uM after 12 hrs by RPPA analysis. The format is cell-based.
Data set [31] has as its system MDA-MB-231. Kind of data set: Inhibition of mTORC1 signaling in human MDA-MB-231 cells assessed as glutamine accumulation after 7 to 24 hrs by 1H-MRS analysis. The format is cell-based. A digest of the protocol: as §2
The subject of data set [32] is MDA-MB-157. Kind of data set: Cytotoxicity against human MDA-MB-157 cells assessed as reduction in cell viability up to 10 uM in presence of bovine serum albumin by cell titer 96 aqueous one solution based assay. The format is functional. An outline of the steps:
as §5

Data set [33] has as its target T1, AMP-activated protein kinase, AMPK (Homo sapiens). Kind of data set: Increase in AMPK phosphorylation at T172 in human MCF7 cells at 20 uM after 12 hrs by RPPA analysis. The format is cell-based.
For data set [34], the system named is MDA-MB-231. Kind of data set: Inhibition of mTORC1 signaling in human MDA-MB-231 cells assessed as aspartate accumulation after 7 to 24 hrs by 1H-MRS analysis. The format is cell-based. A digest of the protocol:
as §2

For data set [35], the system named is MDA-MB-231. Kind of data set: Inhibition of mTORC1 signaling in human MDA-MB-231 cells assessed as glycine accumulation after 7 to 24 hrs by 1H-MRS analysis. The format is cell-based. An outline of the steps: as §2
Data set [36] concerns MDA-MB-231. Kind of data set: Effect on total S6 level in human MDA-MB-231 cells at 20 uM after 12 hrs by RPPA analysis. The format is cell-based. The note with it: mda-mb-231, 12 h.
Data set [37] deals with MDA-MB-157. Kind of data set: Inhibition of mTORC1 signaling in human MDA-MB-157 cells assessed as reduction in […] at 10 uM by Western blot analysis. The format is cell-based.

pIC50: −log10 of the molar value. Active and inactive are the calls of the source. No cut-off for these calls is given here. Bounds are passed on as bounds.

On to `CCCCCCCCCCCCCCOc1ccc2[nH]cc(CCN)c2c1`, for which the negative-log IC50 (pIC50) is 5.08 with MCF7 [1] and 5.32 in the data set with MDA-MB-231 [2].
For the compound `CCCCCCCCCCCCOc1ccc2[nH]cc(CCN)c2c1.Cl`, the inhibition result in the data set with MDA-MB-231 [3], with MDA-MB-231 [4], in the data set with MDA-MB-231 [7], in the data set on MDA-MB-231 [9], with MDA-MB-231 [13] and in the data set on MDA-MB-231 [16] was “Active” in each case. Also, the inhibition entry in the data set on MDA-MB-231 [18], with MDA-MB-231 [19], in the data set on MDA-MB-231 [20], in the data set with MDA-MB-231 [24], in the data set with MDA-MB-231 [25] and in the data set on MDA-MB-231 [27] was “Active” each time. Also, the inhibition entry in the data set on MDA-MB-231 [31], with MDA-MB-231 [34], in the data set with MDA-MB-231 [35] and with MDA-MB-157 [37] was “Active” each time. Also, the pIC50 in the data set on MCF7 [1] was 5.29; in the data set with MDA-MB-231 [2], 5.34. Also, the outcome (with MDA-MB-157 [5]; in the data set with MDA-MB-157 [6]; in the data set on MDA-MB-231 [11]; in the data set with MDA-MB-157 [12]; in [17]; in [21]) was Active. The outcome (in [22]; in the data set on MDA-MB-157 [23]; in the data set with MDA-MB-231 [29]; in the data set on MDA-MB-157 [32]; in data set [33]) was Active. In addition, in the data set on MDA-MB-231 [8], the result was inactive. The inhibition result with MDA-MB-231 [10], in the data set on MCF7 [26], in the data set with MDA-MB-157 [28] and in the data set on MDA-MB-231 [30] was “inactive” in each case. Besides, the Activity entry in the data set with MDA-MB-231 [14] is “Dose-dependent effect”; in the data set with MDA-MB-231 [15], “Non-Toxic”; in the data set with MDA-MB-231 [36] it was “Non-Toxic”.
With `NCCc1c[nH]c2ccccc12` [TRYPTAMINE], the pIC50 with MCF7 [1] and in the data set on MDA-MB-231 [2] was below 4.30 throughout.
Take `CCCCOc1ccc2[nH]cc(CCN)c2c1`: the pIC50 was 4.35 in the data set on MCF7 [1] and 4.32 with MDA-MB-231 [2].
Taken in the same sequence, the figures for `CCCCCCCCCOc1cccc2c(CCN)c[nH]c12` were 4.82 and 5.10.
In the same order, the values of `NCCc1c[nH]c2ccc(OCCCCCCCCCBr)cc12` are 4.77 and 5.00.
Taken in the same sequence, the figures for `NCCc1c[nH]c2ccc(OCc3ccc(COc4ccc5[nH]cc(CCN)c5c4)cc3)cc12` were 4.62 and 4.70.
With `CCCCCCCCCOc1ccc2[nH]cc(CCN)c2c1`, the pIC50 is 5.06 in the data set on MCF7 [1] and 5.33 in the data set with MDA-MB-231 [2].
Taken in the same sequence, the figures for `CCCCCCCCCCOc1ccc2[nH]cc(CCN)c2c1` were 5.05 and 5.36.
